In the library only some 3.8% were active in any assay of this set; here they are far more common.
NS3 helicase inh: inhibitors of HCV NS3 helicase, primary screen, biochemical, Cy5 molecular beacon fluorescence; inhibition, % at 10.9 µM; AID 1800, 2009; Hepatitis C virus NS3 helicase; 290,000 compounds, 0.56% hits; NS3 helicase DNA unwinding;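 active means inhibition above the mean of all tested compounds plus 3 SD, set per campaign, cut at about 35% in these data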
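assay system = NS3 helicase fragment of HCV | buffer or medium = MOPS pH 6.5, MgCl2, DTT, Tween20, BSA | timing = 60 min unwinding reaction at 25 °C after ATP addition | signal = Cy5 beacon fluorescence read at start and 1 h | read-out basis = % inhibition of unwinding | control set = low DMSO, high thioflavine S at 110 µM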
HSF1 activator: HSF-1 activators, primary screen, NIH3T3-HGL cells, MG132 stress, luminescence, single point; NIH3T3-HGL HSF-1 luciferase reporter, 8 h; 100% = twice DMSO control signal; activation, % at 9 µM; 300,000 compounds, 1.7% hits; AID 504408, 2011;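 active means mean replicate activation of at least 50% with a set share of replicates each reaching 50%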
HSF1 inhib: HSF1 inhibitors in luciferase reporter cells, primary screen, cell-based, NIH3T3, luminescence | AID 2098, 2009 | NIH3T3-HGL HSE-luciferase, MG132-induced, luminescence 8 h; active compounds read low | activity change, negative = inhibition, % at 7.5 µM (by protocol) | 300,000 compounds, 0.77% hits;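 active means more than half of replicate wells show activity change below -50%, luminescence cut by over half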;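 further: luciferase reports HSF-1 transcriptional activity via heat shock element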
HSP90 refold inh: HSP90 inhibitors, primary screen, cell lysate, luminescence; Heat shock protein HSP 90 (rabbit reticulocyte lysate; luciferase refolding); Rabbit reticulocyte lysate, luciferase refolding luminescence, 3 h; inhibition, % at 5.6 µM; 290,000 compounds, 0.91% hits;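 active means inhibition above the screen-wide mean plus 3 SD, computed separately per campaign, cut at about 16% in these data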;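 further: inhibitors lower the luminescence because luciferase stays unfolded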
Hep lipid drop: inhibitors of hepatocyte lipid droplet formation, primary screen, imaging, high-throughput imaging, BODIPY stain | AML12 mouse hepatocytes, oleate lipid droplets | inhibition, % at 6.5 µM | AID 1656, 2009 | 240,000 compounds, 0.4% hits;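 active means lipid droplet intensity inhibited by at least 50%, with more than 500 cells counted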
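System: AML12 hepatocytes (mouse). Probe or stimulus: oleic acid at 100 µM to induce lipid droplet formation. Times: overnight treatment with compound plus oleate. Detection: Image-based BODIPY and DAPI two-channel analysis. Evaluation: percent inhibition of filter-corrected integrated lipid droplet intensity per well.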
HSP90 confirm: HSP90 inhibitors, confirmation, cell lysate, luminescence; inhibition, % at 5.9 µM; shares compounds with HSP90 refold inh; 2,300 compounds, 64% hits; rabbit reticulocyte lysate, luciferase refolding luminescence, 3 h; AID 1846, 2009; in the data active means inhibition above about 18%
luciferase ctr: firefly luciferase inhibitors, HSP90 counter-screen, confirmation, artefact control for HSP90 inhibitor project, biochemical, luminescence, triplicate | shares compounds with HSP90 refold inh | purified native firefly luciferase | inhibition, % at 5.9 µM | 2,300 compounds, 48% hits | AID 1847, 2009;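 active means inhibition above the mean inhibition of all tested sample wells plus 3 SD, cut at about 10% in these data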
Target sequence (P08659 whole entry, looked up): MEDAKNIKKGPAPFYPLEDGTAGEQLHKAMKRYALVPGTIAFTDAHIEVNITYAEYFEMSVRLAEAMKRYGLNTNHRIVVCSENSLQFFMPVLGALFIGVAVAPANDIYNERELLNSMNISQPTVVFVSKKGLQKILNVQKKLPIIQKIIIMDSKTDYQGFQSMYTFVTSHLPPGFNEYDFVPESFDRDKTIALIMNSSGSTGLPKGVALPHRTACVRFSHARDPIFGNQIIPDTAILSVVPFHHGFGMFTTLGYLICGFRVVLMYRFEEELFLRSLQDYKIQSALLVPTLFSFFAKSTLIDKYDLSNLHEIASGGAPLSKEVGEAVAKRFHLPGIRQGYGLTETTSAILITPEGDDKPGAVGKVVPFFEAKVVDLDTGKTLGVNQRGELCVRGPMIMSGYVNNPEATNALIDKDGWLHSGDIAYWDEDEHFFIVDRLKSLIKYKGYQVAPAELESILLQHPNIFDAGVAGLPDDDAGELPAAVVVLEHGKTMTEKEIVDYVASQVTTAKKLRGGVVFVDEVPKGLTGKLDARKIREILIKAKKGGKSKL
Large screens that a line does not name were inactive (follow-up assays come after a bar, where shown).

Fc1cccc(Nc2c3c(nc4ccccc24)CCC3)c1	none
COc1ccc(N2C(=O)NC(NC(=O)C(C)(C)C)(C(F)(F)F)C2=O)cc1 (centres undefined)	none
Cc1ccc(-c2cc3ccccc3nc2N)cc1	none (no result: Hep lipid drop)
O=C(Cc1c(Cl)cccc1Cl)Nc1ccc(S(=O)(=O)Nc2ncccn2)cc1	none
COc1ccc(N(C)C(=O)Nc2ccc3nsnc3c2)cc1	HSP90 refold inh 21 | HSP90 confirm inactive | luciferase ctr inactive
O=C(NCC(c1cccs1)N1CCOCC1)c1cccc([N+](=O)[O-])c1 (centres undefined)	HSP90 refold inh 67 | HSP90 confirm inactive | luciferase ctr inactive
Cc1cc2ncc(-c3cccs3)nc2cc1C	HSP90 refold inh 35 | HSP90 confirm 61 | luciferase ctr 59
CC1=CC(=C2C(=O)c3ccccc3C2=O)C=C(C)N1C	none (no result: Hep lipid drop)
C=CCn1c(NC(=O)c2ccccc2Cl)c(C#N)c2nc3ccccc3nc21	HSP90 refold inh 49 (no result: Hep lipid drop) | HSP90 confirm inactive | luciferase ctr inactive
CC(C)C(=O)Nc1cccc(NC(=O)c2ccc(Cl)cc2Cl)c1	none
Clc1ccc(/C=N/Nc2nnc(-c3ncc[nH]3)c3ccccc23)cc1	none (no result: Hep lipid drop)
CC(C)C(=O)Nc1ccc(-c2nc3ncccc3o2)cc1	HSP90 refold inh 18 | HSP90 confirm 25 | luciferase ctr 13
Cc1ccc(C)c(CSc2nc3[nH]ncc3c(=O)[nH]2)c1	none
CC(C)(C)NC(=O)CN(Cc1ccccc1)S(=O)(=O)c1ccccc1	none
CC(=O)N(C)c1ccc(N=Cc2cc3c(cc2[N+](=O)[O-])OCO3)cc1	none (no result: NS3 helicase inh, HSP90 refold inh, Hep lipid drop)
Cc1ccc(NNC(=O)c2ccc(Cl)cc2)nn1	none
Cc1cccc(NS(=O)(=O)c2ccc(C(=O)NCC(c3ccco3)N3CCCCC3)cc2)c1C (centres undefined)	none (no result: NS3 helicase inh, HSP90 refold inh, Hep lipid drop)
CCN(Cc1ccncc1)C(=O)C1CCC(=O)N(Cc2ccc(Cl)cc2)C1 (centres undefined)	none
COc1ccccc1C(=O)NNC(=O)C1CC=CCC1 (centres undefined)	none
COc1cccc(C2=NN(C(=O)CCCC(=O)O)C(c3cccs3)C2)c1 (centres undefined)	none
CN1N=C2c3ccccc3CCCC2C1c1ccc(F)cc1 (centres undefined)	HSP90 refold inh 18 | HSP90 confirm inactive | luciferase ctr inactive
Oc1ccc(-c2csc(Nc3ccccn3)n2)cc1	HSF1 activator 63, HSP90 refold inh 21 | HSP90 confirm inactive | luciferase ctr inactive
O=C(Nc1nc(-c2cccc([N+](=O)[O-])c2)cs1)c1cccc([N+](=O)[O-])c1C(=O)O	none
c1csc(-c2nc(CN3CCSCC3)cs2)c1	HSP90 refold inh 26.8 | HSP90 confirm 54.9 | luciferase ctr 30.8
COc1ccccc1C1CCN(Cc2ccc(Cl)cc2Cl)CC1	HSP90 refold inh 17.2 (no result: Hep lipid drop) | HSP90 confirm inactive | luciferase ctr inactive
O=C(CN1C(=O)c2ccccc2S1(=O)=O)c1ccc(Cl)cc1Cl	HSF1 inhib -68, HSP90 refold inh 89 | HSP90 confirm 91 | luciferase ctr 29
Cc1occc1C(=O)N/N=C/C=C/c1ccccc1	none
O=C(CN1C(=O)c2ccccc2S1(=O)=O)c1cccc(Br)c1	none
O=C(NCCc1ccccc1)c1ccccc1NC(=O)C1CC=CCC1C(=O)O (centres undefined)	HSP90 refold inh 45 | HSP90 confirm inactive | luciferase ctr inactive
CCOc1ccc(C(=O)Nc2cc(C)ccn2)cc1	HSP90 refold inh 50 | HSP90 confirm 75 | luciferase ctr 58
